Data set [1] has as its system MS2 coat protein. Briefly: apparent Kd, MS2 coat protein; higher = weaker binding; RNA-MaP array; tryptophan 2.4 mM where present. The procedure, abridged: (§1)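 SNAP-549-labelled MS2 coat protein, doubled from 0.7 or 1.5 nM to 3 µM, was titrated over designs transcribed by stalled E. coli RNA polymerase on Illumina sequencing-chip clusters. Titrations were run without and then with constant ligand in 100 mM Tris-HCl pH 7.5, 80 mM KCl, 4 mM MgCl2, BSA, DTT, yeast tRNA and Tween-20. The apparent Kd is the median of filtered per-cluster fits to green signal normalised to red-channel RNA signal and control-cluster median Fmax.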

Data set [2] relates to MS2 coat protein. Briefly: apparent Kd, MS2 coat protein; higher = weaker binding; RNA-MaP array; theophylline 2 mM where present. The note with it: designed as: OFF switch for theophylline. A digest of the protocol:
as §1

Setting [3] is: designed as: OFF switch for tryptophan, no ligand.
The mark [4] stands for this setting: ligand present: tryptophan, designed as: OFF switch for tryptophan.
Where [5] appears, read: designed as: ON switch for tryptophan, no ligand.
Setting [6] is: ligand present: tryptophan, designed as: ON switch for tryptophan.

These results are taken from the EternaBench riboswitch data.

The apparent Kd is a dissociation constant that holds for the conditions of the assay.

In the case of “CCAUUGAUGACGGCCGCCACUGUCUACAUGAGGAUCACCCAUGUAUAGCAGGGUGGACCUAUGGACAGGACCGGGUCACUUGUCC”, the figures for the “apparent Kd” value in data set [1] (setting [3]) and in data set [1] (setting [4]) were 11 nM and 12.3 nM, respectively.

With “GGGAGGGAGGCGGCCGCCACUGAUUUUCAUAUAUAUAUAACAUGAGGAUCACCCAUGUAGAUAUACAGGACCGGGCCUUUUUUUU”, the entries for the “apparent Kd” value in data set [1] (setting [5]) and in data set [1] (setting [6]) were 20.4 nM and 19.5 nM, respectively.

Consider “AUUCAUGGAAACAUGACAUACAUUACCGGUCGAGGACCGGUACGGCCGCCACUCGGUUGGUGGCACAUGAGGAUCACCCAUGUUA”, for which the “apparent Kd” value in data set [1] (setting [5]) was 26.8 nM; in data set [1] (setting [6]) it was 26.7 nM.

In the case of “UGUAUUGGAAACAGUACUAGUGAUCCGGUCCGAGGACCGGUACGGCCGCCACUCGAUAUAAAUAAACAUGAGGAUCACCCAUGUA”, the “apparent Kd” value in data set [1] (setting [3]) was found to be 14.9 nM; in data set [1] (setting [4]), 29.8 nM.

As for “CUAUAAAUAGCGGCCGCCACUUACUCAUGAGGUAACAACAUGAGGAUCACCCAUGUUUGAGGAUCAAGGACCGGGCUAUUUAUAG”, the “apparent Kd” value in data set [1] (setting [5]) stood at 29.8 nM; in data set [1] (setting [6]) it was 17.6 nM.

On to “UCGGACAUGAGGAUCACCCAUGUAAAUCCUCGAGGACCGGUACGGCCGCCACUCGAACGAGUGGCACGCGAGUGCGCACUCGCGU”, for which the “apparent Kd” value in data set [1] (setting [5]) turned out to be 30.9 nM; in data set [1] (setting [6]), 27.7 nM.

As for “AAUAAACAUGAGGAUCACCCAUGUUGUUGACGAGGACCGGUACGGCCGCCACUCGACAUGAGGAUCACCCAUGUUGUCACAUGAG”, the “apparent Kd” value was found to be 180 nM in data set [1] (setting [5]) and 151 nM in data set [1] (setting [6]).

Regarding “UAAUAAGUACCGGUUCUCAGAUCCUCAUGUCGAGGACCGGUACGGCCGCCACUCGAAACAUGAGGAUCACCCAUGUAAUAAUAAU”, the “apparent Kd” value in data set [1] (setting [3]) was 36.2 nM; in data set [1] (setting [4]) it was 31.7 nM.

“CAAUAAGUACCGGUCCUCAGAUCCUCAUGACGAGGACCGGUACGGCCGCCACUCGAAACAUGAGGAUCACCCAUGUAAUAAUAAC”: the “apparent Kd” value was 40.9 nM in data set [1] (setting [3]) and 30.5 nM in data set [1] (setting [4]).

As for “GGAUGGAACUCGGCCGCCACUGGUGAUCCUAAUGUACAUGAGGAUCACCCAUGUACAUGAGAAGAUAGGACCGGGAGAUAACAUG”, the entries for the “apparent Kd” value in data set [1] (setting [5]) and in data set [1] (setting [6]) were 27.7 nM and 19.8 nM, respectively.

Turning to “CUAUAUGGAAACAUAUAGAAGCGAAAGCAACGAGGACCGGUACGGCCGCCACUCGAAGAGUGGUGGACAUGAGGAUCACCCAUGU”, the results for the “apparent Kd” value in data set [1] (setting [5]) and in data set [1] (setting [6]) were 63.3 nM and 52.8 nM, respectively.

For the sequence “GGUUACUCUACGGCCGCCACUGUAAUGUAAAGAUUCCUGUACAUGACAUGAGGAUCACCCAUGUGCAGGACCGGGUAGUGUAACC”, the “apparent Kd” value was found to be 194 nM in data set [1] (setting [5]) and 52.6 nM in data set [1] (setting [6]).

As for “GACCCAUGAGUUGUAAAAGCUCAUGGGUCGCGAGGACCGGUACGGCCGCCACUCGGCUGUACAUGAGGAUCACCCAUGUCAGGGU”, the “apparent Kd” value in data set [1] (setting [5]) stood at 134 nM; in data set [1] (setting [6]) it was 761 nM.

As to “UUAUGCAGGUCGGCCGCCACUACACACAUGAGGAUCACCCAUGUAGUUACUGGGUGAAGUGGCAGUAGGACCGGGACCUGCAUAU”, the “apparent Kd” value in data set [1] (setting [5]) stood at 371 nM; in data set [1] (setting [6]) it was 227 nM.

For the sequence “ACACAUGAGGAUCACCCAUGUUGAGGAACACGAGGACCGGUACGGCCGCCACUCGACACAUGAGGAUCACCCAUGUGAUCACCCA”, the “apparent Kd” value in data set [1] (setting [5]) came to 141 nM; in data set [1] (setting [6]), 169 nM.

For the sequence “UUACAUGAGGAUCACCCAUGUUUACUAUGUCGAGGACCGGUACGGCCGCCACUCGUAUUUGAUGAUUUAGGUGCCACAAGUUAUU”, the “apparent Kd” value in data set [1] (setting [3]) was determined as 21.2 nM; in data set [1] (setting [4]) it was 20.5 nM.

For the sequence “GUCUUGGGAUCGGCCGCCACUACAUGAGGAUCACCCAUGUGGACAAAUAGGGUUUUUAAGCUCGGUAGGACCGGGAUUCGGACAU”, the entries for the “apparent Kd” value in data set [1] (setting [3]) and in data set [1] (setting [4]) were 12.9 nM and 56.9 nM, respectively.

For “GGUAUGUAUUCGGAAACGAAUGCAUACCAACGAGGACCGGUACGGCCGCCACUCGGCCGUGAUCAACAUGAGGAUCACCCAUGUA”, the entries for the “apparent Kd” value in data set [1] (setting [3]) and in data set [1] (setting [4]) were 15.8 nM and 26.8 nM, respectively.

On to “GCGACCCUGAGAUCCUGCGUAACGUGAACACGAGGACCGGUACGGCCGCCACUCGAGAGAACAUGAGGAUCACCCAUGUCUGAGC”, for which the “apparent Kd” value came to 20.4 nM in data set [1] (setting [3]) and 22.2 nM in data set [1] (setting [4]).

Take “GAUAUGGAAACAUGUCAGAUCCUUACCGGUCGAGGACCGGUACGGCCGCCACUCGAAAACGAGGAACAUGAGGAUCACCCAUGUA”: the “apparent Kd” value in data set [1] (setting [3]) amounted to 49.7 nM; in data set [1] (setting [4]), 87.5 nM.

For the sequence “CAAACAUGAGGAUCACCCAUGUAAUCAGAUACCAGUGACGAAAGUCACCCUUGGCAGCUGAUUACUUUAGUUCUAAGGUGUUUGA”, the figures for the “apparent Kd” value in data set [2] (no ligand) and in data set [2] (ligand present: theophylline) were 92.6 nM and 56.6 nM, respectively.

As to “AGACAUGAGGAUCACCCAUGUAGUAUGGAUACCAGAUCCAGAUUUAUCCCUUGGCAGCUGUGGUACAGCGAUGGAUCGCUCCUAG”, the “apparent Kd” value is 23.4 nM in data set [2] (no ligand) and 27.8 nM in data set [2] (ligand present: theophylline).
